Experimental data: ChEMBL document CHEMBL1152218, “New acridone-4-carboxylic acid derivatives as potential inhibitors of hepatitis C virus infection” (Bioorg Med Chem, 2008)
Activity calls are given as the source filed them. The calls are words filed in the database; no cut-off is given here.

Columns and labels:
[1] = Selectivity index, ratio of CC50 for human HuH7 cells to IC50 for HCV subtype 1a; type: functional, Huh-7
How it was run: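 The ratio CC50/EC50 comes from the XTT cytotoxicity assay and the luciferase replicon assay, both run in replicon-bearing Huh-7 cells.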

Hepatitis C virus = experiment: Antiviral activity against HCV subtype 1a in Huh7 cells assessed as reduction of viral RNA replication; type: functional, organism-based, Hepacivirus hominis; conditions: Huh-7
How it was run: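 Subgenomic HCV replicon (luciferase) in Huh-7 cells; compounds at 1 to 200 µM, with at least three experiments and three replicates per concentration. Luminescence is expressed as percent of control wells containing 1–2% DMSO. EC50 is the concentration that reduces luminescence by 50%.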

[2] = Cytotoxicity against human HuH7 cells by XTT assay; type: cell-based, Huh-7
How it was run: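 Huh-7 cells carrying the HCV replicon were grown with serial dilutions (1 to 200 µM) for 3 days at 37 °C. XTT-PMS staining followed for 3–4 h at 37 °C. Absorbance was read at 450 nm against a 690 nm reference, with cell-free blank wells subtracted. Growth is expressed as percent of 1–2% DMSO controls, and CC50 is the concentration giving 50% growth inhibition.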

Escherichia phage T7 = experiment: Inhibition of T7 RNA polymerase activity assessed as blockade of DNA transcription
How it was run: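 In vitro transcription with T7 RNA polymerase, using 0.5 µg EcoRI-cut pTZ19R carrying a 341 bp insert as template. The reaction contained 2 mM of each NTP, 1 U/µl RNase inhibitor and 12 U enzyme in 40 mM Tris-HCl pH 7.9, 6 mM MgCl2, 2 mM spermidine, 10 mM NaCl and 10 mM DTT. Incubation was 1 h at 37 °C. Products were run on 1.2% agarose with EtBr, and IC99 was obtained by band densitometry.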

[3] = Inhibition of HCV NS3 helicase activity by fluorimetric assay; design: species or system Hepacivirus hominis
How it was run: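 Direct fluorometric assay of NS3 helicase unwinding, run at 37 °C. IC50 is the inhibitor concentration that reduces helicase activity by 50%.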

Hepacivirus hominis [4] = experiment: Inhibition of HCV NS3 helicase activity in presence of increasing concentration of double stranded DNA substrate at 5 uM
How it was run: (§1)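 Fluorometric NS3 helicase assay at 37 °C. Inhibitor was held at a constant concentration while the dsDNA substrate concentration was increased. Activity is expressed as percent of the same reaction with DMSO in place of inhibitor.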

Hepacivirus hominis [5] = experiment: Inhibition of HCV NS3 helicase activity in presence of increasing ATP concentration
How it was run: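 Fluorometric NS3 helicase assay, run at 37 °C, with IC50 determined at each of three ATP concentrations. Activity is expressed as percent of the same reaction with DMSO in place of inhibitor.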

[6] = Binding affinity to dsRNA assessed as inhibition of ethidium bromide RNA intercalation at 20 uM by RNA migration retardation assay
[7] = Binding affinity to dsRNA assessed as inhibition of ethidium bromide RNA intercalation by RNA migration retardation assay
Nucleic Acid [8] = experiment: Binding affinity to HCV con1 dsDNA assessed as inhibition of ethidium bromide DNA intercalation by DNA migration retardation assay; type: nucleic-acid assay; conditions: Hepacivirus hominis
Nucleic Acid [9] = experiment: Binding affinity to HCV con1 dsDNA assessed as inhibition of ethidium bromide DNA intercalation at 500 uM by DNA migration retardation assay; type: nucleic-acid assay; conditions: Hepacivirus hominis
Hepacivirus hominis [10] = experiment: Inhibition of HCV NS3 helicase activity in presence of increasing concentration of double stranded DNA substrate at 33 uM; how it was run: as §1
Hepacivirus hominis [11] = experiment: Inhibition of HCV NS3 helicase activity in presence of increasing concentration of double stranded DNA substrate at 10 uM; how it was run: as §1

## Cc1ccnc(NC(=O)c2cccc3c(=O)c4ccccc4[nH]c23)c1
[1]
  Ratio CC50/EC50: 1.1
Hepatitis C virus
  EC50: 6.5 µM
[2]
  CC50: 7 µM
Escherichia phage T7
  IC99: 40 µM
[3]
  IC50: 6.2 µM
Hepacivirus hominis [4]
  Activity: inactive
Hepacivirus hominis [5]
  Activity: inactive

## Cc1cccc(NC(=O)c2cccc3c(=O)c4ccccc4[nH]c23)c1
[1]
  Ratio CC50/EC50: 1
Hepatitis C virus
  EC50: 5.6 µM
[2]
  CC50: 5.5 µM
Escherichia phage T7
  IC99: 40 µM
[3]
  IC50: > 100 µM
[6]
  Activity: inactive
[7]
  Activity: inactive

## O=C(Nc1ccccn1)c1cccc2c(=O)c3ccccc3[nH]c12
[1]
  Ratio CC50/EC50: 40.5
Hepatitis C virus
  EC50: 10.2 µM
[2]
  CC50: 412 µM
Escherichia phage T7
  IC99: 40 µM
[3]
  IC50: 3.8 µM
Hepacivirus hominis [4]
  Activity: inactive
Nucleic Acid [8]
  Activity: Active
[6]
  Activity: Active

## [N-]=[N+]=N[C@]1(CO)O[C@@H](n2ccc(N)nc2=O)[C@H](O)[C@@H]1O [4'-AZIDOCYTIDINE]
Hepatitis C virus
  EC50: 1.4 µM

## Cc1ccc(NC(=O)c2cccc3c(=O)c4ccccc4[nH]c23)cc1
Hepatitis C virus
  EC50: > 100 µM
[2]
  CC50: > 100 µM
Escherichia phage T7
  IC99: 10 µM
[3]
  IC50: > 100 µM
[6]
  Activity: inactive
[7]
  Activity: inactive
Nucleic Acid [9]
  Activity: inactive

## O=C(c1cccc2c(=O)c3ccccc3[nH]c12)N1CCCCC1
Escherichia phage T7
  IC99: > 100 µM
[3]
  IC50: > 100 µM

## O=C(Nc1ccccc1)c1cccc2c(=O)c3ccccc3[nH]c12
[1]
  Ratio CC50/EC50: 7.1
Hepatitis C virus
  EC50: 12.9 µM
[2]
  CC50: 90.9 µM
Escherichia phage T7
  IC99: 40 µM
[3]
  IC50: > 100 µM

## Cc1cccnc1NC(=O)c1cccc2c(=O)c3ccccc3[nH]c12
[1]
  Ratio CC50/EC50: 3.5
Hepatitis C virus
  EC50: 11.1 µM
[2]
  CC50: 39.2 µM
Escherichia phage T7
  IC99: 80 µM
[3]
  IC50: 20.2 µM
Hepacivirus hominis [10]
  Activity: inactive
Nucleic Acid [8]
  Activity: Active
[6]
  Activity: Active

## Cc1ccccc1NC(=O)c1cccc2c(=O)c3ccccc3[nH]c12
[1]
  Ratio CC50/EC50: 5.2
Hepatitis C virus
  EC50: 19 µM
[2]
  CC50: 99.3 µM
Escherichia phage T7
  IC99: 80 µM
[3]
  IC50: > 100 µM

## O=C(c1cccc2c(=O)c3ccccc3[nH]c12)N1CCOCC1
Escherichia phage T7
  IC99: > 100 µM
[3]
  IC50: > 100 µM

## O=C(NCCCN1CCOCC1)c1cccc2c(=O)c3ccccc3[nH]c12
Escherichia phage T7
  IC99: > 100 µM
[3]
  IC50: > 100 µM

## O=C(Nc1ccncc1)c1cccc2c(=O)c3ccccc3[nH]c12
[1]
  Ratio CC50/EC50: 19.4
Hepatitis C virus
  EC50: 9 µM
[2]
  CC50: 175 µM
Escherichia phage T7
  IC99: 20 µM
[3]
  IC50: 8.9 µM
Hepacivirus hominis [11]
  Activity: inactive
Nucleic Acid [8]
  Activity: Active
[6]
  Activity: Active

## O=C(NCc1ccccn1)c1cccc2c(=O)c3ccccc3[nH]c12
[1]
  Ratio CC50/EC50: 2.4
Hepatitis C virus
  EC50: 4.3 µM
[2]
  CC50: 10.2 µM
Escherichia phage T7
  IC99: > 100 µM
[3]
  IC50: > 100 µM
[6]
  Activity: inactive

## CN(C)CCNC(=O)c1cccc2c(=O)c3ccccc3[nH]c12
Escherichia phage T7
  IC99: 80 µM
[3]
  IC50: > 100 µM
